This is an account of results in publication PMC5730044 (International journal of medical microbiology : IJMM, 2014).

Converted amounts (≈) assume the structure as drawn. Counter-ions that a name gives are not always drawn.

Experiment [1] has as its system S. pneumoniae PN8828. Nature of the experiment: Biofilm inhibition assay. Format: cell-based. The settings on record: PN8828, TSB, 24 h.
The test system of experiment [2] is S. pneumoniae DSM20566. Put plainly: Biofilm inhibition assay. Type of experiment: cell-based. The settings on record: DSM20566, TSB, 24 h.
For experiment [3], the system named is S. pneumoniae CF6937. Nature of the experiment: Broth microdilution assay. Format: cell-based. Conditions: Streptococcus pneumoniae, CF6937, 18 h, read-out: 90% minimal inhibitory concentration.
The subject of experiment [4] is S. pneumoniae CF8919. Nature of the experiment: Broth microdilution assay. Format: cell-based. Conditions: Streptococcus pneumoniae, CF8919, 18 h, read-out: 90% minimal inhibitory concentration. A general note: In broth dilution the organism is exposed to a series of concentrations in liquid medium.
Experiment [5] deals with S. pneumoniae CJ9400. Nature of the experiment: Minimal bactericidal concentration. Type of experiment: cell-based. Conditions: viability reduced by ≥99.9%.
Experiment [6] concerns S. pneumoniae D39. Put plainly: Minimal bactericidal concentration. Format: cell-based. The settings on record: viability reduced by ≥99.9%.
For experiment [7], the system named is S. pneumoniae CJ9400. Put plainly: Biofilm inhibition assay. Type of experiment: cell-based. The settings on record: CJ9400, TSB, 24 h.
Experiment [8] has as its system S. pneumoniae DSM14378. Nature of the experiment: Biofilm inhibition assay. Type of experiment: cell-based. The settings on record: DSM14378, TSB, 24 h.
For experiment [9], the system named is S. pneumoniae CF8919. Nature of the experiment: Biofilm inhibition assay. Format: cell-based. The settings on record: CF8919, TSB, 24 h.
For experiment [10], the system named is S. pneumoniae CF6937. Nature of the experiment: Biofilm inhibition assay. Type of experiment: cell-based. Conditions: CF6937, TSB, 24 h.
Experiment [11] has as its system S. pneumoniae DSM20566. Nature of the experiment: Broth microdilution assay. The settings on record: Streptococcus pneumoniae, DSM20566, 18 h, read-out: 90% minimal inhibitory concentration. Format: cell-based.
Experiment [12] concerns S. pneumoniae CJ9400. Nature of the experiment: Broth microdilution assay. The settings on record: Streptococcus pneumoniae, CJ9400, 18 h, read-out: 90% minimal inhibitory concentration. Format: cell-based.
The subject of experiment [13] is S. pneumoniae BC57. Nature of the experiment: Broth microdilution assay. Type of experiment: cell-based. Conditions: Streptococcus pneumoniae, BC57, 18 h, read-out: 90% minimal inhibitory concentration.
Experiment [14] relates to S. pneumoniae BC57. Nature of the experiment: Biofilm inhibition assay. Type of experiment: cell-based. The settings on record: BC57, TSB, 24 h.
For experiment [15], the system named is S. pneumoniae. Put plainly: Bactericidal activity, studied pneumococci. Format: cell-based. Conditions: for concentration up to which no inhibitory or bactericidal activity was exhibited: maximum tested concentration.
Experiment [16] concerns S. pneumoniae BC7326. Nature of the experiment: Biofilm inhibition assay. Conditions: BC7326, TSB, 24 h. Format: cell-based.
Experiment [17] deals with S. pneumoniae BC7326. Put plainly: Minimal bactericidal concentration. Type of experiment: cell-based. Conditions: viability reduced by ≥99.9%.
Experiment [18] relates to S. pneumoniae D39. Nature of the experiment: Broth microdilution assay. Format: cell-based. Conditions: Streptococcus pneumoniae, D39, 18 h, read-out: 90% minimal inhibitory concentration.
Experiment [19] relates to S. pneumoniae. Nature of the experiment: Broth microdilution assay. Type of experiment: cell-based. The settings on record: Streptococcus pneumoniae, read-out: MIC90 values. The method in brief: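 Pneumococci were pre-grown in BHI with gentle shaking at 37°C for 4–5 h (mid-exponential), adjusted to McFarland 0.5 (1.5 × 10^8 cfu/mL) and diluted 50× in BHI. 50 µL bacteria plus 100 µL of two-fold compound dilutions (top 50 or 200 µM) in BHI were run in duplicate, overnight at 37°C, 5% CO₂. OD620 at 18 h minus 0 h was taken relative to no-compound growth control; MIC90 is 90% turbidity reduction.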

For experiment [20], the system named is S. pneumoniae DSM20566. Put plainly: Minimal bactericidal concentration. Format: cell-based. Conditions: viability reduced by ≥99.9%.
The subject of experiment [21] is S. pneumoniae BC7326. Put plainly: Broth microdilution assay. Format: cell-based. The settings on record: Streptococcus pneumoniae, BC7326, 18 h, read-out: 90% minimal inhibitory concentration.
Experiment [22] has as its system S. pneumoniae DSM14378. Put plainly: Minimal bactericidal concentration. Format: cell-based. The settings on record: viability reduced by ≥99.9%.
In experiment [23] the test system is S. pneumoniae CF6937. Put plainly: Minimal bactericidal concentration. Type of experiment: cell-based. The settings on record: viability reduced by ≥99.9%.
Experiment [24] deals with S. pneumoniae DSM14378. Put plainly: Broth microdilution assay. Format: cell-based. Conditions: Streptococcus pneumoniae, DSM14378, 18 h, read-out: 90% minimal inhibitory concentration.
In experiment [25] the test system is S. pneumoniae D39. Put plainly: Biofilm inhibition assay. The settings on record: D39, TSB, 24 h. Format: cell-based.
Experiment [26] has as its system S. pneumoniae PN8828. Nature of the experiment: Broth microdilution assay. The settings on record: Streptococcus pneumoniae, PN8828, 18 h, read-out: 90% minimal inhibitory concentration. Format: cell-based.
Experiment [27] deals with recombinant NanA of DSM20566 (Streptococcus pneumoniae, UniProt P62575). Type of experiment: biochemical, S. pneumoniae. The settings on record: read-out: substrate affinity (Km) of rNanA; substrate 4-MUNANA.
In experiment [28] the test system is pneumococcal adherence to pulmonary epithelial A549 cells. The settings on record: DSM20566 and PN8828.
For experiment [29], the system named is pneumococcal NA of strain CJ9400. Put plainly: Lectin-based hemagglutination. Type of experiment: cell-based, S. pneumoniae. Conditions: minimal NA inhibitory concentration.
The subject of experiment [30] is pneumococcal NA of strain DSM20566. Put plainly: Lectin-based hemagglutination. Type of experiment: cell-based, S. pneumoniae. Conditions: minimal NA inhibitory concentration.
Experiment [31] concerns pneumococcal NA of strain D39. Put plainly: Lectin-based hemagglutination. Type of experiment: cell-based, S. pneumoniae. The settings on record: for Inhibitory concentration (HA assay): minimal NA inhibitory concentration, strain D39.
Another experiment concerns the target pneumococcal NA (Streptococcus pneumoniae, UniProt P62575). Format: biochemical, S. pneumoniae. The settings on record: read-out: IC50, CL-based assay; range among the strains.

recombinant NanA of DSM20566, sequence (P62575 116-1035 limits assumed): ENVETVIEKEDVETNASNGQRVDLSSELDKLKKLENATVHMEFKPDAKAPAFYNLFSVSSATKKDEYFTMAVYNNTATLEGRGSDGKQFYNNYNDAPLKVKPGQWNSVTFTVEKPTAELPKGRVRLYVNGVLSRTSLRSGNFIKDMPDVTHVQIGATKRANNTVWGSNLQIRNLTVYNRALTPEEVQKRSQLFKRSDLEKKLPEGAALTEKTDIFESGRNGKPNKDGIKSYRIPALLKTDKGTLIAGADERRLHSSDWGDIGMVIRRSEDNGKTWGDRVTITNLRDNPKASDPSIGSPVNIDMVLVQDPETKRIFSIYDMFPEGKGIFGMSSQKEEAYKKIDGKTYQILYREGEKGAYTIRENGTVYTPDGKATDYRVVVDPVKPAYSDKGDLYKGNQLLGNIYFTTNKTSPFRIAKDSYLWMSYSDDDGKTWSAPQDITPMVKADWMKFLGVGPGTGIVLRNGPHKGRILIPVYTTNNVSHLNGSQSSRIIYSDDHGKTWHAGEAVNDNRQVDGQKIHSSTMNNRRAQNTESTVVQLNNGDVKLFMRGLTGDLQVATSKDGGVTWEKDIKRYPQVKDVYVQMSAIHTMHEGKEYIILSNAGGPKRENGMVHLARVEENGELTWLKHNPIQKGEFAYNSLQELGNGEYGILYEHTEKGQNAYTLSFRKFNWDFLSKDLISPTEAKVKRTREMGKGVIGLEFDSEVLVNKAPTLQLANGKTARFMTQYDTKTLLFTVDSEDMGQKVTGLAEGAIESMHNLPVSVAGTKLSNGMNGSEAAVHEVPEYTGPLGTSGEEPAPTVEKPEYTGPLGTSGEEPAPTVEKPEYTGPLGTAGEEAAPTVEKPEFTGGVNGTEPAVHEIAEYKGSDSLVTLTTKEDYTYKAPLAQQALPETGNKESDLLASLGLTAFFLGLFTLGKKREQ
pneumococcal NA, sequence (P62575 54-1006): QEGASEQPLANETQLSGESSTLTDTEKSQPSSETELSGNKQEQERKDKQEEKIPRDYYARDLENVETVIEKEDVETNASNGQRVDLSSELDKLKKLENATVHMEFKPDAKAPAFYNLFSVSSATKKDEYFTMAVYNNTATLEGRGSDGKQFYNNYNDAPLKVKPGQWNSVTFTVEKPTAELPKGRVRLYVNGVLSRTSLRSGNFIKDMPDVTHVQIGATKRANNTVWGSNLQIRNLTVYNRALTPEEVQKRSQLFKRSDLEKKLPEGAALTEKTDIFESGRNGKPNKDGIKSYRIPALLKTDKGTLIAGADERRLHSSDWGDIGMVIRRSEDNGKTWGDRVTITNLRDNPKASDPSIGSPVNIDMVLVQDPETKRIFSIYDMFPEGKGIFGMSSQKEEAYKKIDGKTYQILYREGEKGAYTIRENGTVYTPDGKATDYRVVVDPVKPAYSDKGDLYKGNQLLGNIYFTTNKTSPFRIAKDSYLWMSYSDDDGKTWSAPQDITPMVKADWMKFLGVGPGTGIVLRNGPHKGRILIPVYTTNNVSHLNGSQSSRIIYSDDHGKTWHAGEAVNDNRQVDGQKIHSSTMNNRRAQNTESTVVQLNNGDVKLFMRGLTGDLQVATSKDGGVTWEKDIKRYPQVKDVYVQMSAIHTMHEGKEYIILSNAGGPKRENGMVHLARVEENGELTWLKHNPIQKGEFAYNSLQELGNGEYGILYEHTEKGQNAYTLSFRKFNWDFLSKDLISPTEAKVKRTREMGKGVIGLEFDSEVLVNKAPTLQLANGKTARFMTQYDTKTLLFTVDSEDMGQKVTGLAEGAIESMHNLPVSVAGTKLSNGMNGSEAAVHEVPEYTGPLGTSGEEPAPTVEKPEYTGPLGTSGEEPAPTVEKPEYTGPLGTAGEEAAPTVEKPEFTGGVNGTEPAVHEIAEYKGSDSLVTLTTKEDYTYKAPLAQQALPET

Usually MIC90 stands for an inhibitory concentration at the 90% level, which refers to growth in some studies and to a panel of isolates in others. Consider `CO[C@H]1/C=C/O[C@@]2(C)Oc3c(C)c(O)c4c(O)c(c(/C=N/N5CCN(C)CC5)c(O)c4c3C2=O)NC(=O)/C(C)=C\C=C\[C@H](C)[C@H](O)[C@@H](C)[C@@H](O)[C@@H](C)[C@H](OC(C)=O)[C@@H]1C` [rifampicin], for which the “90% minimal biofilm inhibitory concentration” value in the experiment with S. pneumoniae PN8828 [1] was determined as 0.011 ± 0.007 µM; in the experiment on S. pneumoniae DSM20566 [2] it was 0.049 ± 0.030 µM; in the experiment on S. pneumoniae CJ9400 [7], 0.003 ± 0.001 µM; in the experiment with S. pneumoniae DSM14378 [8] it was 0.014 ± 0.008 µM; in the experiment with S. pneumoniae CF8919 [9] it was 0.006 ± 0.004 µM; in the experiment with S. pneumoniae CF6937 [10], 0.020 ± 0.002 µM. Besides, the “90% minimal biofilm inhibitory concentration” value worked out at 0.012 ± 0.001 µM in the experiment on S. pneumoniae BC57 [14], 0.016 ± 0.010 µM in the experiment on S. pneumoniae BC7326 [16] and 0.013 ± 0.002 µM in the experiment with S. pneumoniae D39 [25]. In addition, the MIC in the experiment with S. pneumoniae CF6937 [3] worked out at 0.034 ± 0.028 µM (≈ 0.028 µg/mL); in the experiment on S. pneumoniae CF8919 [4], 0.009 ± 0.001 µM (≈ 0.00741 µg/mL); with S. pneumoniae DSM20566 [11] it was 0.041 ± 0.011 µM (≈ 0.0337 µg/mL); in the experiment with S. pneumoniae CJ9400 [12], 0.032 ± 0.03 µM (≈ 0.0263 µg/mL); in the experiment with S. pneumoniae BC57 [13], 0.012 ± 0.002 µM (≈ 0.00988 µg/mL); with S. pneumoniae D39 [18] it was 0.021 ± 0.002 µM (≈ 0.0173 µg/mL). The MIC with S. pneumoniae BC7326 [21] stood at 0.016 ± 0.005 µM (≈ 0.0132 µg/mL); in the experiment on S. pneumoniae DSM14378 [24] it was 0.031 ± 0.023 µM (≈ 0.0255 µg/mL); in the experiment with S. pneumoniae PN8828 [26] it was 0.005 ± 0.001 µM (≈ 0.00411 µg/mL). Further, the Bactericidal concentration in the experiment with S. pneumoniae CJ9400 [5] stood at 0.23 ± 0.16 µM; in the experiment with S. pneumoniae D39 [6], 0.22 ± 0.09 µM; with S. pneumoniae BC7326 [17], 0.08 ± 0.03 µM; with S. pneumoniae DSM20566 [20], 1.97 ± 1.23 µM; in the experiment with S. pneumoniae DSM14378 [22], 0.14 ± 0.06 µM; with S. pneumoniae CF6937 [23], 0.05 ± 0.03 µM. In addition, in the experiment on S. pneumoniae [15] (within 18 h), the “factor of reduction of viability of pneumococci” value is given as more than 1000. Further, in the experiment on S. pneumoniae [19], the MIC90 lay in the range of 0.01 to 0.04 µM (≈ 0.00823 to 0.0329 µg/mL).
The Km is the substrate concentration at which the rate is half of its maximum. In the case of `CC(=O)N[C@H]1[C@H]([C@H](O)[C@H](O)CO)O[C@@](Oc2ccc3c(C)cc(=O)oc3c2)(C(=O)O)C[C@@H]1O` [4-MUNANA, 2′-(4-methylumbelliferyl)-α-D-N-acetylneuraminic acid sodium salt hydrate], the Km in experiment [27] amounted to 23.6 µM.
As to `CC(=O)N[C@H]1[C@H]([C@H](O)[C@H](O)CO)OC(C(=O)O)=C[C@@H]1O` [DANA, 2,3-dehydro-2-deoxy-N-acetylneuraminic acid], the “90% minimal biofilm inhibitory concentration” value with S. pneumoniae PN8828 [1], in the experiment with S. pneumoniae DSM20566 [2], in the experiment with S. pneumoniae CJ9400 [7], with S. pneumoniae DSM14378 [8], with S. pneumoniae CF8919 [9] and in the experiment with S. pneumoniae CF6937 [10] was more than 50 µM throughout. Besides, the “90% minimal biofilm inhibitory concentration” value in the experiment on S. pneumoniae BC57 [14], in the experiment with S. pneumoniae BC7326 [16] and in the experiment on S. pneumoniae D39 [25] was more than 50 µM throughout. The Bactericidal concentration in the experiment with S. pneumoniae CJ9400 [5], in the experiment with S. pneumoniae D39 [6], in the experiment on S. pneumoniae BC7326 [17], in the experiment with S. pneumoniae DSM20566 [20], with S. pneumoniae DSM14378 [22] and in the experiment on S. pneumoniae CF6937 [23] was more than 50 µM each time. Also, the “effect on adhesion of pneumococci to A549 cells (in words)” value in experiment [28] was “did not reduce pneumococcal adherence”. Further, the “Inhibitory concentration (HA assay)” value is reported as 15.4 ± 10.8 µM in experiment [29], 45.3 ± 30.6 µM in [30] and more than 100 µM in experiment [31]. Moreover, in the experiment with S. pneumoniae [15], the “concentration up to which no inhibitory or bactericidal activity was exhibited” value was more than 50 µM. For the same molecule, in [31] (reference strain D39), the “activity in HA assay (in words)” value was “no activity”.
Broadly, the IC50 is the concentration that gives 50% inhibition. Take `O=C(CCc1ccccc1)C[C@@H]1C[C@@H](c2ccccc2)c2c(cc(/C=C/c3ccccc3)oc2=O)O1` [katsumadain A]: the “90% minimal biofilm inhibitory concentration” value in the experiment with S. pneumoniae PN8828 [1], with S. pneumoniae DSM20566 [2], in the experiment on S. pneumoniae CJ9400 [7], in the experiment on S. pneumoniae DSM14378 [8], in the experiment with S. pneumoniae CF8919 [9] and in the experiment on S. pneumoniae CF6937 [10] was more than 50 µM each time. The “90% minimal biofilm inhibitory concentration” value in the experiment with S. pneumoniae BC57 [14], with S. pneumoniae BC7326 [16] and in the experiment on S. pneumoniae D39 [25] was more than 50 µM each time. Further, the MIC with S. pneumoniae CF6937 [3], in the experiment with S. pneumoniae CF8919 [4], in the experiment with S. pneumoniae DSM20566 [11], in the experiment on S. pneumoniae CJ9400 [12], in the experiment with S. pneumoniae BC57 [13] and in the experiment with S. pneumoniae D39 [18] was more than 50 µM throughout. The MIC in the experiment on S. pneumoniae BC7326 [21], in the experiment on S. pneumoniae DSM14378 [24] and with S. pneumoniae PN8828 [26] was more than 50 µM throughout. Moreover, the Bactericidal concentration in the experiment on S. pneumoniae CJ9400 [5], in the experiment with S. pneumoniae D39 [6], with S. pneumoniae BC7326 [17], with S. pneumoniae DSM20566 [20], with S. pneumoniae DSM14378 [22] and in the experiment with S. pneumoniae CF6937 [23] was more than 50 µM in each case. In addition, the “effect on adhesion of pneumococci to A549 cells (in words)” value in [28] was “did not reduce pneumococcal adherence”. The “Inhibitory concentration (HA assay)” value in experiment [29] is listed as 0.7 ± 0.4 µM; in experiment [30] it was 3.2 ± 0.0 µM; in [31], 1.0 ± 0.0 µM. Also, in the experiment with S. pneumoniae [15], the “concentration up to which no inhibitory or bactericidal activity was exhibited” value is more than 50 µM. Also, on pneumococcal NA, the IC50 was 310 to 1610 nM.
